We go through 5 compounds from paper PMC2583325 (Insect biochemistry and molecular biology, 2008).

The target in one experiment is T1, TSGP4 (Ornithodoros kalahariensis, UniProt Q8I9T9).
T1 sequence (Q8I9T9 21-176): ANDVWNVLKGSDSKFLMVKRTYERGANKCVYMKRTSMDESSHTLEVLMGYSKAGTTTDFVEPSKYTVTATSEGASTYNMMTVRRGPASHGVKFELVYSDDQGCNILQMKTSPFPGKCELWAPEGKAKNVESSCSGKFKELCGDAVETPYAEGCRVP
Briefly: isothermal titration calorimetry. The class given is binding. The gist of the method: (§1)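 Recombinantly expressed tick salivary lipocalin, checked for quality, in isothermal titration calorimetry on a VP-ITC instrument. Protein at 2 µM titrated against 20 µM lipid-derived ligand (fatty acid, leukotrienes, thromboxane analogues, prostaglandin, PAF) unless otherwise indicated. Stoichiometry (N), KD, ΔH and TΔS fitted per titration; S.E.M. is deviation of the data from the fit.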
For orientation: In ITC the heat of successive injections is recorded.

The target in a further experiment is T2, AM-33 (Argas monolakensis, UniProt Q09JW0).
T2 sequence (Q09JW0 19-179): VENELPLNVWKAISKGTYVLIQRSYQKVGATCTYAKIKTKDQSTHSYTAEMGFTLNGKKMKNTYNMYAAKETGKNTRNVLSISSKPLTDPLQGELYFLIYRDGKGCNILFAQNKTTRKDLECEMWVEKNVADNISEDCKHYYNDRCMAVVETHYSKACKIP
Briefly: isothermal titration calorimetry. The format is binding. The gist of the method:
as §1

Usually Kd stands for the constant that tells how readily two partners part at equilibrium. High values mean a looser complex, low ones a tighter complex. For the compound `CCCCC/C=C\C[C@@H](O)/C=C/C=C/C=C\[C@@H](O)CCCC(=O)O` [LTB4], the figures for the Kd at TSGP4 and on AM-33 were 1000 ± 476 nM and 587 ± 286 nM, respectively.

`CCCCC/C=C\C\C=C/C=C/C=C/[C@@H](SC[C@H](N)C(=O)NCC(=O)O)[C@@H](O)CCCC(=O)O` [LTD4]: the Kd on TSGP4 and at AM-33 was at most 2 nM throughout.

Turning to `CCCCC/C=C\C/C=C\C/C=C\C/C=C\CCCC(=O)O` [Arachidonic acid], the Kd is 155 ± 43 nM at TSGP4 and 613 ± 198 nM on AM-33.

As for `CCCCC/C=C\C\C=C/C=C/C=C/[C@@H](SC[C@H](N)C(=O)O)[C@@H](O)CCCC(=O)O` [LTE4], the Kd on TSGP4 is 10.8 ± 2 nM; at AM-33 it was 68 ± 6.6 nM.

As for `CCCCC/C=C\C\C=C/C=C/C=C/[C@@H](SC[C@H](NC(=O)CC[C@H](N)C(=O)O)C(=O)NCC(=O)O)[C@@H](O)CCCC(=O)O` [LTC4], the figures for the Kd at TSGP4 and on AM-33 were at most 2 nM and 2.2 ± 0.4 nM, respectively.
